Assay type in all cases: cell-based
Assay [1] relates to T1, Trace amine-associated receptor 1 (Homo sapiens), Q96RJ0 [F186A].
T1 sequence (whole entry): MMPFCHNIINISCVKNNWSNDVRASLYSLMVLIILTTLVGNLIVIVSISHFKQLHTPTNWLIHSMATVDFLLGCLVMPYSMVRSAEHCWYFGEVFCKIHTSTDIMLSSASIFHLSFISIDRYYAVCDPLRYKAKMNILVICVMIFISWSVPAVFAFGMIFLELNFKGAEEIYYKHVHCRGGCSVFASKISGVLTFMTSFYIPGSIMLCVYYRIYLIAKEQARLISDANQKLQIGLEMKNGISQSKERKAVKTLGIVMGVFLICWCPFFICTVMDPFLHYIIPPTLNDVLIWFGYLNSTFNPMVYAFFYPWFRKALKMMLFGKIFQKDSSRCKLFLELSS
The assay can be described thus: Agonist activity against TAAR1 F186A mutant (unknown origin) expressed in HEK293 cells assessed as increase in cAMP accumulation incubated for 30 mins by HTRF assay. In outline: (§1)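 HEK293 cells harvested 48 h after transfection with plasmid at 1 μg mL–1; 8000 cells per well incubated 30 min at 37 °C with agonist over 10–4 to 10–10 M. cAMP read by HTRF (d2-cAMP plus Eu-cryptate antibody, 1 h room temperature; excitation 330 nm, emission 620/665 nm). pEC50 and Emax from dose–response curves; mean ± s.e.m. of three independent experiments, each in technical triplicate.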

Assay [2] concerns T2, Trace amine-associated receptor 1 (Homo sapiens), Q96RJ0 [F268A].
T2 sequence (whole entry): T1 sequence (whole entry) with A186F, F268A
The assay can be described thus: Agonist activity against TAAR1 F268A mutant (unknown origin) expressed in HEK293 cells assessed as increase in cAMP accumulation incubated for 30 mins by HTRF assay. Particulars: filed as agonist. The method in brief:
as §1

The subject of assay [3] is T3, Trace amine-associated receptor 1 (Homo sapiens), Q96RJ0 [V184A].
T3 sequence (whole entry): T1 sequence (whole entry) with V184A, A186F
The assay can be described thus: Agonist activity against TAAR1 V184A mutant (unknown origin) expressed in HEK293 cells assessed as increase in cAMP accumulation incubated for 30 mins by HTRF assay. The method in brief: as §1

The subject of assay [4] is T4, Trace amine-associated receptor 1 (Homo sapiens), Q96RJ0 [Y294A].
T4 sequence (whole entry): T1 sequence (whole entry) with A186F, Y294A
The assay can be described thus: Agonist activity against TAAR1 Y294A mutant (unknown origin) expressed in HEK293 cells assessed as increase in cAMP accumulation incubated for 30 mins by HTRF assay. The method in brief:
as §1

For assay [5], the system named is T5, Trace amine-associated receptor 1 (Homo sapiens), Q96RJ0 [W264A].
T5 sequence (whole entry): T1 sequence (whole entry) with A186F, W264A
As to the kind of experiment: Agonist activity against TAAR1 W264A mutant (unknown origin) expressed in HEK293 cells assessed as increase in cAMP accumulation incubated for 30 mins by HTRF assay. In outline:
as §1

For assay [6], the system named is T6, Trace amine-associated receptor 1 (Homo sapiens), Q96RJ0 [F195A].
T6 sequence (whole entry): T1 sequence (whole entry) with F185A, A186F
The assay can be described thus: Agonist activity against TAAR1 F195A mutant (unknown origin) expressed in HEK293 cells assessed as increase in cAMP accumulation incubated for 30 mins by HTRF assay. The method in brief: as §1

In assay [7] the test system is T7, Trace amine-associated receptor 1 (Homo sapiens), Q96RJ0 [D103A].
T7 sequence (whole entry): T1 sequence (whole entry) with D103A, A186F
As to the kind of experiment: Agonist activity against TAAR1 D103A mutant (unknown origin) expressed in HEK293 cells assessed as increase in cAMP accumulation incubated for 30 mins by HTRF assay. The method in brief:
as §1

The test system of assay [8] is T8, Trace amine-associated receptor 1 (Homo sapiens), Q96RJ0 [F267A].
T8 sequence (whole entry): T1 sequence (whole entry) with A186F, F267A
The assay can be described thus: Agonist activity against TAAR1 F267A mutant (unknown origin) expressed in HEK293 cells assessed as increase in cAMP accumulation incubated for 30 mins by HTRF assay. The method in brief:
as §1

Assay [9] relates to T9, Trace amine-associated receptor 1 (Homo sapiens), Q96RJ0 [I104A].
T9 sequence (whole entry): T1 sequence (whole entry) with I104A, A186F
As to the kind of experiment: Agonist activity against TAAR1 I104A mutant (unknown origin) expressed in HEK293 cells assessed as increase in cAMP accumulation incubated for 30 mins by HTRF assay. The method in brief:
as §1

In assay [10] the test system is T10, Trace amine-associated receptor 1 (Homo sapiens), Q96RJ0 [G293A].
T10 sequence (whole entry): T1 sequence (whole entry) with A186F, G293A
As to the kind of experiment: Agonist activity against TAAR1 G293A mutant (unknown origin) expressed in HEK293 cells assessed as increase in cAMP accumulation incubated for 30 mins by HTRF assay. In outline:
as §1

Assay [11] deals with T11, Trace amine-associated receptor 1 (Homo sapiens), Q96RJ0 [I290A].
T11 sequence (whole entry): T1 sequence (whole entry) with A186F, I290A
As to the kind of experiment: Agonist activity against TAAR1 I290A mutant (unknown origin) expressed in HEK293 cells assessed as fold increase in cAMP accumulation incubated for 30 mins by HTRF assay relative to control. As to conditions: filed as agonist.

Activity and fold change (FC) data for 2 compounds are collected here from ChEMBL document CHEMBL6071171, “Molecular Mechanisms of Methamphetamine-Induced Addiction via TAAR1 Activation” (J Med Chem, 2024).

Numbering of substitutions follows the chain as printed. Calls of active or inactive are those of the source. The rule behind the calls is not given here.

With `NCCc1ccccc1`, the result in [1] and in assay [3] was inactive. Moreover, the outcome in [2] was Active.
Consider `CN[C@@H](C)Cc1ccccc1`, for which the result in assay [1], in assay [4], in [5], in assay [6], in [7] and in assay [8] was inactive. The outcome in assay [9] and in assay [10] was inactive. The outcome in assay [2] and in assay [3] (filed as agonist) was Active. In addition, the fold change (FC) in assay [11] was determined as 6.
